Hits are enriched below; roughly 2.3% of the tested compounds scored in any of these assays.
PP1 inh: PP1-alpha (human) inhibition in PP5 counter-screen; purified PP1alpha, OMFP fluorescence; inhibition, % at 6.7 µM; AID 2235; 320,000 tested, 0.9% active;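 active means inhibition above the mean inhibition of all tested compounds plus 3 SD, computed separately for each screening campaign, cut at about 15% in these data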
PP5 inh: inhibitors of human protein phosphatase 5 (PP5); P53041; purified PP5c, OMFP substrate fluorescence; inhibition, % at 6.7 µM; 320,000 tested, 0.18% active; AID 1987;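 active means inhibition above the campaign's mean inhibition across all tested compounds plus 3 SD, cut at about 9.5% in these data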
Target sequence (P53041 whole entry, looked up): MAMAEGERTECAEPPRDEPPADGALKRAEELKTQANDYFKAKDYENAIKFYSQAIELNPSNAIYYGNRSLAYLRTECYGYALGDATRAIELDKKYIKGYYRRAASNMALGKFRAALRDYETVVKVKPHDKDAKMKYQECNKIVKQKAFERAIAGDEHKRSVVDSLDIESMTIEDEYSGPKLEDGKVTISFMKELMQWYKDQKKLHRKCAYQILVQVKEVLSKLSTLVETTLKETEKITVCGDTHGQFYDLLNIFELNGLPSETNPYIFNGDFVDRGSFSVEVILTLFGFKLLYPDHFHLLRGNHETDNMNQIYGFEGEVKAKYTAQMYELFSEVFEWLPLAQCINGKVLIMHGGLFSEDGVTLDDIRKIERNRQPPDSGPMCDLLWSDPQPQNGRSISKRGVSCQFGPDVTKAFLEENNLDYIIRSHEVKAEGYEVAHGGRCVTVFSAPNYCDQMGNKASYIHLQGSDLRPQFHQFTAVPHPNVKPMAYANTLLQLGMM
CTSL1 counter: blocks F. hepatica cathepsin L1 in PFM18AAP counter-screen | recombinant F. hepatica cathepsin L1, Z-Leu-Arg-MCA fluorescence | 300,000 tested, 0.49% active | inhibition, % at 5.96 µM;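 active means inhibition above the mean of all tested compounds plus 3 SD, set per screening campaign, cut at about 17% in these data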
UBC13 polyUb: human UBC13 polyubiquitination inhibition; UBC13 polyubiquitin chain formation, TR-FRET; inhibition, % at 20 µM; 330,000 tested, 0.47% active; AID 485273; in the data active means inhibition above about 45%, passing the limit was not always enough
Target sequence (P61088 whole entry, looked up): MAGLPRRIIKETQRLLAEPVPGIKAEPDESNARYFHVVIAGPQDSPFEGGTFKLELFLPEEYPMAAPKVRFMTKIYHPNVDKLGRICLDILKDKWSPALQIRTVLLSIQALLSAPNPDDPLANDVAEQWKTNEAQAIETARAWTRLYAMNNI
PREPL inh: inhibits the human prolyl oligopeptidase-like enzyme; 320,000 tested, 0.68% active; Q4J6C6; inhibition, % at 5.96 µM; recombinant PREPL, fluorescence polarization activity-based probe; AID 2751; in the data active means inhibition above about 43%
UCH37 DUB inh: human UCH37 deubiquitinating enzyme inhibition. purified proteasome/UCH37, Ub-AMC cleavage fluorescence. inhibition, % (test concentration not listed). 330,000 tested, 0.33% active;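 active means mean inhibition over replicate wells above about 20%, limit read from the data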
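Material: Human UCH37 enzyme supplied as purified proteasome complex | Schedule: 30 min preincubation with enzyme, 25 min cleavage at room temperature | Detection: AMC fluorescence 355/460 nm | Measure: % inhibition of Ub-AMC cleavage fluorescence | Controls: Wells without proteasome as full block, compound-free enzyme plus substrate as uninhibited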
PP5 inh confirm: PP5 (human) inhibition, confirmation; 460 tested, 22% active; AID 2331; inhibition, % at 6.7 µM; Purified PP5, fluorogenic phosphatase substrate, fluorescence; shares compounds with PP5 inh; in the data active means inhibition above about 9.5%
PP1 inh counter: inhibits human PP1 phosphatase in PP5 counter-screen; shares compounds with PP5 inh; PP1 enzyme, fluorescent phosphatase substrate; inhibition, % at 6.7 µM; 460 tested, 4% active; in the data active means inhibition above about 16%
A number is an active result; . = inactive; / = not tested or not shown; ! = not active in a repeat.

SMILES	PP1 inh	PP5 inh	CTSL1 counter	UBC13 polyUb	PREPL inh	UCH37 DUB inh	PP5 inh confirm	PP1 inh counter
COC(=O)NN=C(C)c1ccccc1Br	/	/	/	/	/	.	/	/
Oc1ccc(/C=N\Nc2cc(N3CCOCC3)nc(N3CCOCC3)n2)c(O)c1	.	14	.	.	.	/	36	.
CCOC(=O)c1c(NC(=O)C2C3CCC(O3)C2C(=O)O)sc2c1CCCC2 (stereo not given)	.	14	.	.	.	.	11	.
Cc1ccc(S(=O)(=O)/N=C2/C=C(Sc3ncn[nH]3)C(=O)c3ccccc32)cc1	.	13	107	/	.	/	23	24
COC(=O)C1=C(CSc2nccn2C)NC(=O)NC1c1cc(C)ccc1C (stereo not given)	.	9.9	.	.	.	.	.	.
COc1cc(C=O)ccc1OC(=O)Nc1ccccc1	.	12	.	.	.	/	.	.
Cc1ccc(NC(=O)CN(C)C(=O)c2cccnc2Nc2cccc(C(F)(F)F)c2)cc1	.	11	.	.	.	.	.	.
CCCCn1c(NC(=O)c2ccccc2Cl)c(C#N)c2nc3ccccc3nc21	.	12	.	.	.	.	40	27
CCOc1cc(C=NNC(=O)c2ccc(NC(=O)C3CC3)cc2)ccc1O	/	/	/	/	/	.	/	/
O=C(NN=Cc1cccc(Br)c1)c1ccc(N2CCCC2=O)cc1	/	/	/	/	/	.	/	/
Cc1cc(C)cc(C(=O)NC(CC(N)=O)c2ccc(N3CCC(Cc4ccccc4)CC3)c([N+](=O)[O-])c2)c1 (stereo not given)	.	.	.	.	.	.	/	/
CCOc1ccc(S(=O)(=O)NN=C(C)c2ccc3c(c2)OCO3)cc1	/	/	/	/	/	.	/	/
Nc1ccc(O)cc1	.	11	96	/	.	/	.	.
Oc1ccccc1NCC(O)Cn1ccc2ccccc21 (stereo not given)	.	9.8	.	.	45	.	.	.
COc1ccc(/C=C2/SC(=S)N(CCC(=O)O)C2=O)cc1	.	.	.	.	.	.	/	/
COc1ccc(O)c(/C=N/NC(=S)Nc2cccc(S(=O)(=O)N(C)C)c2)c1	.	12	.	/	.	/	.	.
CC(C)(CO)NC12CC3CC(CC(C3)C1)C2	.	11	.	.	.	.	.	.
NC(=O)NN=Cc1sc(N2CCCCC2)nc1-c1cccs1	/	/	/	/	/	.	/	/
COC(=O)CCC(=O)OC1(C)C(=O)C=C2C=C(C3CC3)N(CCCCO)C=C2C1=O (stereo not given)	.	14	.	.	.	.	34	.
CN(C)c1ccc(-n2cccc2C=Nn2cnnc2)cc1	/	/	/	/	/	.	/	/
O=[N+]([O-])c1ccc(N(c2ccccc2)c2ccccc2)cc1	.	9.9	.	.	.	.	.	.
CCOc1ccc(N=C/C=C/c2ccccc2)c(O)c1	.	9.9	.	.	.	.	.	.
ON=C1CCc2nonc2C1=NO	/	/	/	/	/	.	/	/
O=C(c1ccco1)N1CCN(C(c2ccccc2F)c2nnnn2CC2CCCO2)CC1 (stereo not given)	.	.	.	.	.	.	/	/
CCN(CC)c1ccc(C=NNS(=O)(=O)c2ccc(C)c([N+](=O)[O-])c2)cc1	/	/	/	/	/	.	/	/
SMILES	PP1 inh	PP5 inh	CTSL1 counter	UBC13 polyUb	PREPL inh	UCH37 DUB inh	PP5 inh confirm	PP1 inh counter
COC(=O)C=c1sc(=C(C#N)C(=O)NCc2ccccc2)n(-c2ccccc2)c1=O	/	/	/	/	/	.	/	/
COc1ccccc1NC(=O)Cn1nc(-c2ccncc2)nc1SCC(=O)NC1CCCC1	.	11	.	.	.	.	.	.
COc1ccccc1NC(=O)Nc1nc(CC(=O)Nc2ccc(F)c(F)c2)cs1	.	9.9	.	.	.	.	.	.
COC(=O)c1c(C)[nH]c(O)c1C=Nc1ccc(Oc2ccccc2)cc1	.	.	.	.	.	.	/	/
COC(=O)CCC(=O)OC1(C)C(=O)C=C2C=C(C3CC3)N(CCCOC(C)C)C=C2C1=O (stereo not given)	.	10	.	.	.	.	35	.
CC(C)CNS(=O)(=O)c1ccc(S(=O)(=O)N2CCC3(CC2)OCCO3)cc1	.	.	.	.	.	.	/	/
CCSc1nnc(NC(=O)CSc2nc3c(c(=O)n2-c2ccccc2)SCC3)s1	.	12	.	.	.	.	.	.
COc1ccc(Cc2nnc(NN=C(C)c3ccccc3)[nH]c2=O)cc1OC	/	/	/	/	/	.	/	/
CCN(CC)S(=O)(=O)c1ccc2c(c1)nc(CCC(=O)Nc1ccc3c(c1)OCO3)n2C	.	.	.	.	.	.	/	/
CN(CC(O)CN1CCOCC1)S(=O)(=O)O (stereo not given)	.	14!	.	.	.	.	.	.
CCCCC1=NN(C(=O)c2cocc2C)C(O)(C(F)(F)F)C1 (stereo not given)	.	13	.	.	.	.	.	.
Cc1ccc(S(=O)(=O)/N=C2/C=C(Sc3ncn[nH]3)C(=O)c3ccccc32)c(C)c1	.	13	103	/	.	/	36	.
NC(=S)Cc1ccc(Cl)cc1Cl	.	.	.	.	.	.	/	/
Cc1ccc(C(=O)C2=C(O)C(=O)N(Cc3cccnc3)C2c2cccc([N+](=O)[O-])c2)o1 (stereo not given)	.	.	.	.	.	.	/	/
COc1ccc(/C=C/C(=O)NCC(=O)NN=C(C)c2ccc(Cl)cc2)cc1	/	/	/	/	/	.	/	/
COC(=O)CCC(=O)OC1(C)C(=O)C=C2C=C(C3CC3)N(CCc3ccccn3)C=C2C1=O (stereo not given)	.	11	.	.	.	.	42	19
COC(=O)CCC(=O)OC1(C)C(=O)C=C2C=C(C3CC3)N(c3ccccc3)C=C2C1=O (stereo not given)	.	11	.	.	47	.	30	.
O=[N+]([O-])c1ccc(C=Nn2c(-c3ccccc3)n[nH]c2=S)cc1	/	/	/	/	/	.	/	/
S=C(c1cn(Cc2ccccc2)c2ccccc12)N1CCOCC1	.	.	.	.	.	.	/	/
CCC(=O)Nc1cccc(-n2nnnc2SCC(=O)c2ccc(C)c(C)c2)c1	.	13	.	.	.	.	.	.
CC(C)(C)NC(=O)CSc1nc2cccnc2n1C1CCCCC1	.	14	.	.	.	.	.	.
O=C(O)CNC(=S)NCc1ccccc1	.	.	.	.	.	/	/	/
COC(=O)c1c(NC(=O)C2C3CCC(O3)C2C(=O)O)sc2c1CCCCCC2 (stereo not given)	.	12	.	.	.	.	.	.
COC(=O)c1sc(N)c(C(=O)OC)c1COC(=O)c1c(C)noc1C	.	10	.	.	.	.	.	.
O=c1[nH]c(C2CCCN(S(=O)(=O)c3ccccc3)C2)nc2c1nnn2Cc1ccc2c(c1)OCCO2 (stereo not given)	.	.	.	.	.	.	/	/
